Five compounds from ChEMBL document CHEMBL5661968, “Antitumor activity of ZSTK474, a new phosphatidylinositol 3-kinase inhibitor” (J Natl Cancer Inst, 2006) can be followed below.

Test [1] concerns B16-F10. Put plainly: Antitumor activity against mouse B16-F10 cells implanted in BDF1 mouse assessed as tumor size relative to control (T/C) at 100 mg/kg, iv administered on day 0,3 and 7 measured after 14 days. To be noted: 336 h.
Test [2] concerns B16-F10. Nature of the test: Antitumor activity against mouse B16-F10 cells implanted in BDF1 mouse assessed as tumor size relative to control (T/C) at 12 mg/kg, iv administered on day 0 measured after 14 days. The following applies: 336 h.
The test system of test [3] is B16-F10. Nature of the test: Antitumor activity against mouse B16-F10 cells implanted in BDF1 mouse assessed as tumor growth inhibition at 50 mg/kg, po administered on day 0,3 and 7 measured after 14 days. The test is classed as functional. To be noted: B16-F10, 336 h, time 14 day, read-out: TGI. A digest of the protocol:
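Male BDF1 mice given 5 × 10^5 B16F10 melanoma cells subcutaneously; dosing began 7 days after inoculation (day 0) in random groups of seven. Tumours were measured by calipers, with TV = (L × W²)/2 and RTV = TVn/TV0. T/C% on day 14 = 100 × mean RTV treated / mean RTV control. Body weight was also recorded.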

Test [4] can be described thus: Inhibition of PI3K in human A549 cell lysate preincubated with compound for 5 mins followed by [gamma-32p]-ATP addition measured after 20 mins by immunoprecipitation based liquid scintillation spectroscopic analysis. The test is classed as subcellular. A digest of the protocol: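 PI3K immunoprecipitated with anti-p85 polyclonal antibody and protein G–agarose from A549 lysate (2–4 mg/mL protein), washed, suspended in buffer C (100 mM NaCl, 20 mM Tris pH 7.5) with 200 μg/mL phosphatidylinositol; compound preincubated 5 min at 25 °C; reaction started with [γ-32P]ATP (20 μM final) and 20 mM MgCl2, run 20 min at 25 °C; PI3P separated by TLC, counted by scintillation; activity as % of no-compound cpm.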

In test [5] the test system is A549. Put plainly: Irreversible inhibition of PI3K in human A549 cell lysate at 1 uM preincubated with compound for 5 mins followed by [gamma-32p]-ATP addition measured after 20 mins by immunoprecipitation based liquid scintillation spectroscopic analysis. The test is classed as subcellular. The following applies: time 25.0 min. An outline of the steps:
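Class Ia PI3K was immunoprecipitated with anti-p85 antibody from A549 lysate and preincubated 5 min with compound at 1 μM. The mix was split: one aliquot washed four times (100 mM NaCl, 20 mM Tris pH 7.5), the other unwashed. Each aliquot was assayed with phosphatidylinositol 200 μg/mL, [γ-32P]ATP 20 μM final and MgCl2 20 mM final, 25 °C for 20 min. PI3P was separated by TLC, scraped and counted by scintillation, expressed as % of no-compound cpm.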

For test [6], the system named is HCT-116. Put plainly: Growth inhibition of human HCT-116 cells measured after 48 hrs by sulforhodamine B assay. The test is classed as functional. An outline of the steps:
(§1)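 JFCR39 panel lines were grown in RPMI 1640 with 5% FBS, penicillin and streptomycin at 37 °C in 5% CO2. After 48 h of drug exposure, total cellular protein was measured by sulforhodamine B staining. GI50 was calculated by a previously described method.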

Test [7] deals with PC-3. Put plainly: Growth inhibition of human PC-3 cells measured after 48 hrs by sulforhodamine B assay. The test is classed as functional. A digest of the protocol:
as §1

The subject of test [8] is A549. Put plainly: Growth inhibition of human A549 cells measured after 48 hrs by sulforhodamine B assay. The test is classed as functional. A digest of the protocol: as §1
(The SRB assay estimates cell density from bound dye.)

Test [9] has as its system MKN-28. Nature of the test: Growth inhibition of human MKN-28 cells measured after 48 hrs by sulforhodamine B assay. The test is classed as functional. A digest of the protocol: as §1
Test [10] relates to NCI-H522. Put plainly: Growth inhibition of human NCI-H522 cells measured after 48 hrs by sulforhodamine B assay. The test is classed as functional. A digest of the protocol: as §1
In test [11] the test system is NCI-H23. Put plainly: Growth inhibition of human NCI-H23 cells measured after 48 hrs by sulforhodamine B assay. The test is classed as functional. A digest of the protocol: as §1
The subject of test [12] is ACHN. Nature of the test: Growth inhibition of human ACHN cells measured after 48 hrs by sulforhodamine B assay. The test is classed as functional. A digest of the protocol: as §1
A short description of test [13]: Growth inhibition of human HBC5 cells measured after 48 hrs by sulforhodamine B assay. The test is classed as functional. An outline of the steps: as §1
Test [14] concerns SNB-75. Put plainly: Growth inhibition of human SNB-75 cells measured after 48 hrs by sulforhodamine B assay. The test is classed as functional. A digest of the protocol:
as §1

Test [15] deals with OVCAR-4. Nature of the test: Growth inhibition of human OVCAR-4 cells measured after 48 hrs by sulforhodamine B assay. The test is classed as functional. A digest of the protocol:
as §1

Test [16] concerns OVCAR-5. Nature of the test: Growth inhibition of human OVCAR-5 cells measured after 48 hrs by sulforhodamine B assay. The test is classed as functional. A digest of the protocol: as §1
Test [17] deals with MKN-74. Nature of the test: Growth inhibition of human MKN74 cells measured after 48 hrs by sulforhodamine B assay. The test is classed as functional. An outline of the steps:
as §1

Test [18] is described as follows: Growth inhibition of human HBC4 cells measured after 48 hrs by sulforhodamine B assay. The test is classed as functional. A digest of the protocol: as §1
Test [19] deals with MKN-45. Nature of the test: Growth inhibition of human MKN-45 cells measured after 48 hrs by sulforhodamine B assay. The test is classed as functional. An outline of the steps: as §1
Test [20] deals with HCC 2998. Nature of the test: Growth inhibition of human HCC 2998 cells measured after 48 hrs by sulforhodamine B assay. The test is classed as functional. An outline of the steps: as §1
The test system of test [21] is HCT-15. Nature of the test: Growth inhibition of human HCT-15 cells measured after 48 hrs by sulforhodamine B assay. The test is classed as functional. An outline of the steps: as §1
Test [22] has as its system SF-295. Put plainly: Growth inhibition of human SF-295 cells measured after 48 hrs by sulforhodamine B assay. The test is classed as functional. A digest of the protocol: as §1
Test [23] has as its system OVCAR-3. Nature of the test: Growth inhibition of human OVCAR-3 cells measured after 48 hrs by sulforhodamine B assay. The test is classed as functional. A digest of the protocol: as §1
Test [24] relates to DMS-114. Put plainly: Growth inhibition of human DMS-114 cells measured after 48 hrs by sulforhodamine B assay. The test is classed as functional. A digest of the protocol: as §1
Test [25] has as its system DMS-273. Nature of the test: Growth inhibition of human DMS-273 cells measured after 48 hrs by sulforhodamine B assay. The test is classed as functional. An outline of the steps:
as §1

In test [26] the test system is HT-29. Nature of the test: Growth inhibition of human HT-29 cells measured after 48 hrs by sulforhodamine B assay. The test is classed as functional. A digest of the protocol: as §1
The nature of test [27]: Growth inhibition of human BSY1 cells measured after 48 hrs by sulforhodamine B assay. To be noted: BSY-1. The test is classed as functional. A digest of the protocol:
as §1

Test [28] has as its system DU-145. Nature of the test: Growth inhibition of human DU-145 cells measured after 48 hrs by sulforhodamine B assay. The test is classed as functional. An outline of the steps:
as §1

Test [29] deals with MKN-7. Put plainly: Growth inhibition of human MKN-7 cells measured after 48 hrs by sulforhodamine B assay. The test is classed as functional. An outline of the steps: as §1
The subject of test [30] is SK-OV-3. Put plainly: Growth inhibition of human SK-OV-3 cells measured after 48 hrs by sulforhodamine B assay. The test is classed as functional. An outline of the steps: as §1
Test [31] has as its system KM12. Put plainly: Growth inhibition of human KM12 cells measured after 48 hrs by sulforhodamine B assay. The test is classed as functional. An outline of the steps: as §1
Test [32] in a line: Residual PI3K activity in human A549 cell lysate at 1 uM preincubated with compound for 5 mins followed by [gamma-32p]-ATP addition measured after 20 mins by immunoprecipitation based liquid scintillation spectroscopic analysis relative to control. The following applies: A549, 25 min.
The test system of test [33] is MDA-MB-231. Put plainly: Growth inhibition of human MDA-MB-231 cells measured after 48 hrs by sulforhodamine B assay. The test is classed as functional. A digest of the protocol: as §1
Test [34] deals with NCI-H460. Put plainly: Growth inhibition of human NCI-H460 cells measured after 48 hrs by sulforhodamine B assay. The test is classed as functional. An outline of the steps: as §1
In test [35] the test system is U-251. Put plainly: Growth inhibition of human U-251 cells measured after 48 hrs by sulforhodamine B assay. The test is classed as functional. An outline of the steps: as §1
The test system of test [36] is SF-268. Put plainly: Growth inhibition of human SF-268 cells measured after 48 hrs by sulforhodamine B assay. The test is classed as functional. A digest of the protocol: as §1
The subject of test [37] is LOX IMVI. Put plainly: Growth inhibition of human LOX IMVI cells measured after 48 hrs by sulforhodamine B assay. The test is classed as functional. A digest of the protocol: as §1
For test [38], the system named is RXF 631. Nature of the test: Growth inhibition of human RXF 631 cells measured after 48 hrs by sulforhodamine B assay. The test is classed as functional. An outline of the steps:
as §1

For test [39], the system named is SF-539. Nature of the test: Growth inhibition of human SF-539 cells measured after 48 hrs by sulforhodamine B assay. The test is classed as functional. A digest of the protocol:
as §1

Test [40] concerns SNB-78. Nature of the test: Growth inhibition of human SNB-78 cells measured after 48 hrs by sulforhodamine B assay. The test is classed as functional. An outline of the steps:
as §1

The subject of test [41] is OVCAR-8. Put plainly: Growth inhibition of human OVCAR-8 cells measured after 48 hrs by sulforhodamine B assay. The test is classed as functional. An outline of the steps:
as §1

Test [42] has as its system NCI-H226. Put plainly: Growth inhibition of human NCI-H226 cells measured after 48 hrs by sulforhodamine B assay. The test is classed as functional. A digest of the protocol:
as §1

The subject of test [43] is St-4. Nature of the test: Growth inhibition of human St-4 cells measured after 48 hrs by sulforhodamine B assay. The test is classed as functional. An outline of the steps: as §1
Test [44] deals with MKN-1. Nature of the test: Growth inhibition of human MKN-1 cells measured after 48 hrs by sulforhodamine B assay. The test is classed as functional. An outline of the steps:
as §1

Activity calls are given as the source filed them. The calls are words filed in the database; no cut-off is given here.

For the compound `CCc1c2c(nc3ccc(OC(=O)N4CCC(N5CCCCC5)CC4)cc13)-c1cc3c(c(=O)n1C2)COC(=O)[C@]3(O)CC` [IRINOTECAN], the T/C at 100 mg/kg in test [1] worked out at 96%.
Take `COc1cccc2c1C(=O)c1c(O)c3c(c(O)c1C2=O)C[C@@](O)(C(=O)CO)C[C@@H]3O[C@H]1C[C@H](N)[C@H](O)[C@H](C)O1` [DOXORUBICIN]: the T/C at 12 mg/kg in [2] was found to be 24%.
As to `O=c1[nH]cc(F)c(=O)[nH]1` [FLUOROURACIL], the inhibition in vivo at 50 mg/kg in [3] was found to be 68.3%.
Consider `COC[C@H]1OC(=O)c2coc3c2[C@@]1(C)C1=C(C3=O)[C@@H]2CCC(=O)[C@@]2(C)C[C@H]1OC(C)=O` [WORTMANNIN], for which, in [4], the IC50 came to 0.011 µM. In addition, the inhibition entry in [5] is “Active”.
Regarding `O=c1cc(N2CCOCC2)oc2c(-c3ccccc3)cccc12` [LY-294002], the GI50 in test [6] is 15.1 µM; in [7], 1.78 µM; in test [8], 6.03 µM; in test [9], 24.5 µM; in test [10] it was 3.24 µM; in test [11], 16.6 µM. In addition, the GI50 in [12] was 10 µM; in test [13], 3.98 µM; in test [14] it was 2.57 µM; in test [15], 4.27 µM; in [16], 8.13 µM; in [17], 18.2 µM. Moreover, the GI50 in [18] is 8.71 µM; in [19], 7.08 µM; in [20], 10.5 µM; in [21], 9.77 µM; in test [22], 3.24 µM; in test [23] it was 5.75 µM. Also, the GI50 in [24] is 2.95 µM; in [25], 6.03 µM; in test [26], 15.1 µM; in [27], 5.01 µM; in test [28], 10 µM; in [29] it was 24 µM. The GI50 in [30] is 14.1 µM; in test [31] it was 15.5 µM; in [33], 5.37 µM; in test [34] it was 17 µM; in test [35], 15.5 µM; in test [36], 6.61 µM. Besides, the GI50 is 6.17 µM in test [37]; 5.5 µM in test [38]; 3.09 µM in test [39]; 2.57 µM in test [40]; 10 µM in test [41]; 4.37 µM in test [42]. The results for the GI50 in test [43] and in [44] were 20.9 µM and 10.5 µM, respectively. Moreover, the IC50 in test [4] came to 0.79 µM. In addition, the level, % of control at 1 µM in [32] came out at 44.6%.

A word on the T/C: it is the ratio of treated to control. In general, IC50 refers to the concentration needed to halve the response being measured. Usually GI50 stands for the concentration at which growth is held to half of that of the control. Low readings indicate more potent growth inhibition, high ones less potent growth inhibition.
